ChEMBL document CHEMBL1124697, “A new family of water-soluble, third generation antitumor platinum complexes” (J Med Chem, 1989)
Active and inactive are the calls of the source.

How the values were obtained:
P388 [1] = assay: Percent survivors when compound administered at 25 mg/kg against P388 leukemia cells in BDF1 mice; type: functional; settings: Mus musculus
Summary of the method: (§1)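 BDF1 mice inoculated with P388, L1210 or cisplatin-resistant L1210 leukemia. Compound given ip on days 1, 5 and 9 relative to tumor inoculation, and mice observed for 30 days. Median % increase in life span over controls and % survivors are reported at the optimal dose. Activity requires ILS ≥25%. Toxicity is rated when ILS or body weight is reduced by ≥15%.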

L1210 [2] = assay: Percent survivors when compound administered at 25 mg/kg against L1210 cisplatin resistant leukemia cells in BDF1 mice; type: functional, organism-based; design: dose 25 mg/kg; settings: Mus musculus; summary of the method: as §1
P388 [3] = assay: Percent increase in life span when compound administered at 25 mg/kg against P388 leukemia cells in BDF1 mice; type: functional; settings: Mus musculus; summary of the method: as §1
Colon 26 [4] = assay: Percent survivors when compound administered at 25 mg/kg against Colon 26 cells in balb/C mice; type: functional, organism-based; design: dose 25 mg/kg; settings: Mus musculus
Summary of the method: (§2)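 Colon 26 tumor in Balb/C mice. Dosing ip on days 1, 5 and 9 after tumor inoculation, with a 30-day observation period. Readouts are median % increase in life span over control mice and % survivors, given at the optimal dose. Activity threshold is ILS ≥25%. A ≥15% drop in ILS or body weight is rated toxic.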

L1210 [5] = assay: Percent increase in life span when compound administered at 25 mg/kg against L1210 cisplatin resistant leukemia cells in BDF1 mice; type: functional, organism-based; design: dose 25 mg/kg; settings: Mus musculus
Summary of the method: (§3)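 BDF1 mice bearing P388, L1210 or cisplatin-resistant L1210 leukemia; ip dosing on days 1, 5 and 9 relative to tumor inoculation, 30-day observation. Median % ILS over controls at optimal dose plus % survivors; ≥25% ILS counted as active, ≥15% reduction in ILS or body weight over controls rated toxic.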

L1210 [6] = assay: Percent increase in life span when compound administered at 25 mg/kg against L1210 leukemia cells in BDF1 mice; type: functional, organism-based; design: dose 25 mg/kg; settings: Mus musculus; summary of the method: as §3
B16 [7] = assay: Percent survivors when compound administered at 12.5 mg/kg against B-16 melanoma cells in […] mice; type: functional; settings: Mus musculus
Summary of the method: (§4)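 Median % increase in life span versus controls and % survivors are recorded at the optimal dose. ILS ≥25% counts as active, and a ≥15% reduction in ILS or body weight counts as toxic.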

Colon 26 [8] = assay: Percent in life span when compound administered at 25 mg/kg against Colon 26 cells in balb/C mice; type: functional, organism-based; design: dose 25 mg/kg; settings: Mus musculus
Summary of the method: (§5)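 Colon 26 in Balb/C mice. Test agents given ip on days 1, 5 and 9 relative to tumor inoculation; mice observed 30 days. Median % increase in life span at optimal dose, with % survivors noted; ILS ≥25% over controls required for activity; ILS or body weight reduced ≥15% versus controls rated toxic.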

L1210 [9] = assay: Percent survivors when compound administered at 25 mg/kg against L1210 leukemia cells in BDF1 mice; type: functional, organism-based; design: dose 25 mg/kg; settings: Mus musculus; summary of the method: as §1
B16 [10] = assay: Percent increase in life span when compound administered at 12.5 mg/kg against B-16 melanoma cells in […] mice; type: functional; settings: Mus musculus; summary of the method: as §4
P388 [11] = assay: Percent increase in life span when compound administered at 6.2 mg/kg against P388 leukemia cells in BDF1 mice; type: functional, organism-based; design: dose 6.2 mg/kg; settings: Mus musculus; summary of the method: as §3
B16 [12] = assay: Percent increase in life span when compound administered at 0.4 mg/kg against B-16 melanoma cells in […] mice; type: functional, organism-based; design: dose 0.4 mg/kg; settings: Mus musculus
Summary of the method: (§6)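 B-16 melanoma in […] mice; compounds given ip daily on days 1–9 relative to tumor inoculation, animals followed 60 days. Read-out median % increase in life span over controls at optimal dose with % survivors; activity threshold ILS ≥25%; ≥15% reduction in ILS or body weight versus controls rated toxic.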

P388 [13] = assay: Percent survivors when compound administered at 6.2 mg/kg against P388 leukemia cells in BDF1 mice; type: functional, organism-based; design: dose 6.2 mg/kg; settings: Mus musculus; summary of the method: as §1
Colon 26 [14] = assay: Percent in life span when compound administered at 3.1 mg/kg against Colon 26 cells in balb/C mice; type: functional, organism-based; design: dose 3.1 mg/kg; settings: Mus musculus; summary of the method: as §5
Colon 26 [15] = assay: Percent survivors when compound administered at 3.1 mg/kg against Colon 26 cells in balb/C mice; type: functional, organism-based; design: dose 3.1 mg/kg; settings: Mus musculus; summary of the method: as §2
[16] = Water solubility was determined; type: ADME; settings: buffer
B16 [17] = assay: Percent increase in life span when compound administered at 25 mg/kg against B-16 melanoma cells in […] mice; type: functional, organism-based; design: dose 25 mg/kg; settings: Mus musculus; summary of the method: as §6
P388 [18] = assay: Percent increase in life span when compound administered at 200 mg/kg against P388 leukemia cells in BDF1 mice; type: functional, organism-based; design: dose 200 mg/kg; settings: Mus musculus
P388 [19] = assay: Percent survivors when compound administered at 200 mg/kg against P388 leukemia cells in BDF1 mice; type: functional, organism-based; design: dose 200 mg/kg; settings: Mus musculus; summary of the method: as §1
B16 [20] = assay: Percent survivors when compound administered at 25 mg/kg against B-16 melanoma cells in […] mice; type: functional, organism-based; design: dose 25 mg/kg; settings: Mus musculus; summary of the method: as §4
Colon 26 [21] = assay: Percent in life span when compound administered at 1 mg/kg againstColon 26 cells in balb/C mice; type: functional, organism-based; design: dose 1 mg/kg; settings: Mus musculus; summary of the method: as §5
L1210 [22] = assay: Percent increase in life span when compound administered at 6.2 mg/kg against L1210 leukemia cells in BDF1 mice; type: functional, organism-based; design: dose 6.2 mg/kg; settings: Mus musculus; summary of the method: as §3
L1210 [23] = assay: Percent increase in life span when compound administered at 50 mg/kg against L1210 cisplatin resistant leukemia cells in BDF1 mice; IA=inactive; type: functional, organism-based; design: dose 50 mg/kg; settings: Mus musculus; summary of the method: as §3
B16 [24] = assay: Percent survivors when compound administered at 0.4 mg/kg against B-16 melanoma cells in […] mice; type: functional, organism-based; design: dose 0.4 mg/kg; settings: Mus musculus; summary of the method: as §4
Colon 26 [25] = assay: Percent survivors when compound administered at 1 mg/kg againstColon 26 cells in balb/C mice; type: functional, organism-based; design: dose 1 mg/kg; settings: Mus musculus; summary of the method: as §2
L1210 [26] = assay: Percent survivors when compound administered at 50 mg/kg against L1210 cisplatin resistant leukemia cells in BDF1 mice; IA=inactive; type: functional, organism-based; design: dose 50 mg/kg; settings: Mus musculus; summary of the method: as §1
P388 [27] = assay: Percent survivors when compound administered at 12.5 mg/kg against P388 leukemia cells in BDF1 mice; type: functional, organism-based; design: dose 12.5 mg/kg; settings: Mus musculus; summary of the method: as §1
P388 [28] = assay: Percent increase in life span when compound administered at 12.5 mg/kg against P388 leukemia cells in BDF1 mice; type: functional, organism-based; design: dose 12.5 mg/kg; settings: Mus musculus; summary of the method: as §3

Platinum:2,4,10,15-Tetraoxa-8,16-diaza-dispiro[5.2.6.2]heptadecane-11,14-dione
Survivors (P388 [1]): 1%
Survivors (L1210 [2]): 0%
Increase (P388 [3]): 120%
Survivors (Colon 26 [4]): 0%
Increase (L1210 [5]): 44%
Increase (L1210 [6]): 110%
Survivors (B16 [7]): 0%
Increase (Colon 26 [8]): 46%
Survivors (L1210 [9]): 1%
Increase (B16 [10]): 56%

Platinum:9,9-Dichloro-2,4-dioxa-8,10-diaza-spiro[5.5]undecane
Increase (P388 [11]): 173%
Increase (B16 [12]): 27%
Survivors (P388 [13]): 3%
Increase (Colon 26 [14]): 41%
Survivors (Colon 26 [15]): 0%

Platinum:8,8-Dichloro-1,3-dioxa-7,9-diaza-spiro[4.5]decane
Water solubility [16]: < 200 µg/mL

Platinum:Formic acid 9-formyloxy-3-methyl-2,4-dioxa-8,10-diaza-spiro[5.5]undec-9-yl ester
Increase (B16 [17]): 62%
Increase (P388 [18]): 173%
Survivors (P388 [19]): 5%
Survivors (B16 [20]): 0%

CISPLATIN
Increase (Colon 26 [21]): 47%
Increase (L1210 [22]): 96%
Increase (P388 [11]): 140%
Increase (B16 [12]): 36%
Survivors (P388 [13]): 17%
Increase (L1210 [23]): inactive
Survivors (B16 [24]): 0%
Survivors (Colon 26 [25]): 17%
Survivors (L1210 [26]): inactive

Platinum:9,9-Dichloro-3-methyl-2,4-dioxa-8,10-diaza-spiro[5.5]undecane
Survivors (P388 [27]): 1%
Increase (P388 [28]): 136%
